B2AR ag: human beta-2 adrenergic receptor agonism by FAP | Am2.2-beta2AR cells, FAP receptor internalization, flow cytometry | response, % (no concentration beside the values) | 340,000 tested, 0.43% active | AID 504454;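 active = response above a set limit, near 3 SD of response in nonfluorescent compounds, cut at about 42% in these data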
Target sequence (P07550 whole entry, looked up): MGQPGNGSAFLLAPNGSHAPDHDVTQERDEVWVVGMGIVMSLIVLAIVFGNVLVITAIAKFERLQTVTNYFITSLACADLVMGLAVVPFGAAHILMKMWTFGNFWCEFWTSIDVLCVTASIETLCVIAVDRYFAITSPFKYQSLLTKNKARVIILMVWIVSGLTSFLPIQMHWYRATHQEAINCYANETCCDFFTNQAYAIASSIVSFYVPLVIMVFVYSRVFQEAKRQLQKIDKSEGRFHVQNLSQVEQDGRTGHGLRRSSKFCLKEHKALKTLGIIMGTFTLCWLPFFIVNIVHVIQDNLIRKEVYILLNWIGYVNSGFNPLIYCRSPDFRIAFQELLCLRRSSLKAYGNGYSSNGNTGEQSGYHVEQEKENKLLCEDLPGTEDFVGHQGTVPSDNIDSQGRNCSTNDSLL
MC4R antagonist: blocks human MC4R cAMP signaling; inhibition, % at 6.5 µM; MC4R-expressing cells, MTII-stimulated cAMP, LANCE TR-FRET; AID 540295; 360,000 tested, 0.48% active; P32245;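 active = inhibition above its plate's cutoff, the mean of tested wells on that plate plus 3 SD, cut at about 29% in these data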;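 note: 0% = Melanotan II alone and 100% = Melanotan II plus saturating MCL0020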
Target sequence (P32245 whole entry, looked up): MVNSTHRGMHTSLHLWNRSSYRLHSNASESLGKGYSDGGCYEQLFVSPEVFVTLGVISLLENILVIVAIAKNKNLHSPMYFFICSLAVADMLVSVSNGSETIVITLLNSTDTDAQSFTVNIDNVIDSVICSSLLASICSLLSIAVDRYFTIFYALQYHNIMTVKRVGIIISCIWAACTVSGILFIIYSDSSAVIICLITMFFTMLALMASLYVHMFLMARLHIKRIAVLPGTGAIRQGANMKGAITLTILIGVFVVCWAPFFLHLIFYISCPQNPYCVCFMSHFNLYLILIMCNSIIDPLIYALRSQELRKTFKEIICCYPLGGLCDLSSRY
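Assay system: U2OS-MC4R stable cell line; Also added: Melanotan II; Technique: Eu-cAMP/anti-cAMP TR-FRET, emission 671 nm; Times: 30-min compound, 1-h challenge, 1-h detection, room temperature.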
MC4R ag barr: agonists of human melanocortin 4 receptor (MC4R) beta-arrestin; AID 540308; U2OS MC4R beta-arrestin complementation, luminescence; percent of melanotan II response, DMSO zero; 360,000 tested, 0.98% active; P32245; activation, % at 8.9 µM;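 active = activation above a per-plate cutoff, the mean activation of sample wells on that plate plus 3 SD, cut at about 8% in these data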
HTR2A ag: activates the mouse 5-HT2A serotonin receptor; P35363; CHO-K1 mHTR2A beta-arrestin complementation, luminescence; percent of 30 µM serotonin response; activation, % at 7.6 µM; 360,000 tested, 0.66% active;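 active = activation above a run cutoff, the mean activation of all tested compounds plus 3 SD, cut at about 14% in these data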;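 note: 0% = plate median of compound wells and 100% = 30 µM serotonin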
TAAR1 antag: antagonists of human TAAR1; Q96RJ0; CHO RD-HGA16 TAAR1, Fluo-8 calcium fluorescence, antagonist; inhibition, % at 3 µM; 360,000 tested, 1.5% active;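 active = inhibition above a per-plate cutoff, the mean inhibition of test compounds on that plate plus 3 SD, cut at about 49% in these data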;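 note: 0% = DMSO plus EC80 beta-PEA response and 100% = DMSO alone without agonist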
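Test system – hTAAR1-expressing CHO RD-HGA16 cells, Gα16-coupled · Reagent – β-PEA at EC80 concentration, post-compound challenge · Compound dosing – 3 µM, single point · Timing – 140 s kinetic read after compound, 140 s after agonist · Detection – Fluo-8 intracellular calcium dye fluorescence, real-time kinetic reads · Control set – DMSO and EC80 PEA controls · Repeats – n of 1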
TAAR1 ag: agonists of human TAAR1; Q96RJ0; AID 624467; 360,000 tested, 0.99% active; CHO RD-HGA16 TAAR1, Fluo-8 calcium fluorescence; vehicle wells 0%, saturating PEA agonist 100%; activation, % at 3 µM;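 active = activation above the mean activation of all test compounds in the run plus 3 SD, cut at about 38% in these data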
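test system = CHO RD-HGA16 cells carrying human TAAR1 plus Gα16 | schedule = 17-24 h seeding, 75 min 37 °C dye, 30 min RT | compound dosing = 3 µM single concentration | control set = DMSO and PEA EC100 | replicates = n 1 | signal = Fluo-8 fluorescence, 5 s baseline then 140 s kinetic read | measure = percent activation vs PEA EC100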
TAAR1 ag conf: human TAAR1 agonism, confirmed; shares compounds with TAAR1 ag; CHO RD-HGA16 TAAR1, Fluo-8 calcium fluorescence; scaled: DMSO 0%, maximal phenethylamine 100%; activation, % at 3 µM; 2,400 tested, 82% active;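 active = activation above a cutoff set at the run's mean compound activation plus 3 SD, cut at about 39% in these data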
Ga16 ag counter: counter-screen for TAAR1 agonists: nonselective agonists in parental cells | shares compounds with TAAR1 ag | CHO-Ga16 parental, Fluo-8 calcium fluorescence; normalized to maximal ATP response, DMSO zero | activation, % at 3 µM | 2,400 tested, 50% active;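 active = activation above the run cutoff, the mean activation over all tested wells plus 3 SD, cut at about 12% in these data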;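 note: 0% = DMSO wells and 100% = maximal ATP response on the peak over basal ratio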
TAAR1 desens: human TAAR1 agonist that also desensitizes the receptor; CHO RD-HGA16 hTAAR1, Fluo-8 calcium, beta-PEA response inhibition; inhibition, % at 3 µM; shares compounds with TAAR1 ag; 2,400 tested, 46% active;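 active = inhibition above the run cutoff, the mean inhibition of all test compounds plus 3 SD, cut at about 49% in these data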;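 note: beta-PEA stimulus applied at its EC80; loss of beta-PEA calcium signal after compound pretreatment read as receptor desensitization; 0% = DMSO with beta-PEA at EC80 and 100% = DMSO alone without agonist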
Ga16 nonsel ant: nonselective Ga16 antagonism, counter-screen; AID 651952; shares compounds with TAAR1 ag; inhibition, % at 3 µM; CHO-Ga16 ATP-induced calcium, Fluo-8 fluorescence; 2,400 tested, 39% active;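 active = inhibition above the plate's mean compound inhibition plus 3 SD, computed per plate, cut at about 22% in these data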;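 note: 0% = EC80 ATP with DMSO and 100% = DMSO wells without ATP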
The depositor's hits bear a star. The list is not random: actives were taken first. Their share in the collection is about 4.3%.

Results for CC1CN(C(NC(=O)c2ccccc2)C(Cl)(Cl)Cl)CC(C)O1 (configuration not stated) ?
B2AR ag: 1; MC4R antagonist: 4; MC4R ag barr: -2; HTR2A ag: 1; TAAR1 antag: -9; TAAR1 ag: 46*; TAAR1 ag conf: 70*; Ga16 ag counter: 3; TAAR1 desens: 7; Ga16 nonsel ant: 4

How did Cc1ccccc1OCCC(=O)NNC(=O)c1ccccc1F do in these assays?
B2AR ag: -3; MC4R antagonist: 5; MC4R ag barr: -2; HTR2A ag: -1; TAAR1 antag: 11; TAAR1 ag: -1

How did O=C(O)c1ccccc1C(=O)NCC(O)c1ccccc1 (configuration not stated) do in these assays?
B2AR ag: -5; MC4R antagonist: 11; MC4R ag barr: -2; HTR2A ag: -5; TAAR1 antag: 7; TAAR1 ag: 72*; TAAR1 ag conf: 96*; Ga16 ag counter: 2; TAAR1 desens: 62*; Ga16 nonsel ant: 4

What do the screens show for `CC1(c2ccccc2)NC(=O)N(CC(=O)N2CCc3ccccc32)C1=O` (configuration not stated)?
MC4R antagonist: 2; MC4R ag barr: 0; HTR2A ag: 4; TAAR1 antag: -27; TAAR1 ag: 48*; TAAR1 ag conf: 17; Ga16 ag counter: 9; TAAR1 desens: -1; Ga16 nonsel ant: 9

What do the screens show for `O=C(CCCCN1CCCCC1)c1ccccc1`?
B2AR ag: 0; MC4R antagonist: 3; MC4R ag barr: 0; HTR2A ag: -2; TAAR1 antag: -43; TAAR1 ag: 1

How did CCc1cc2ccccc2nc1SCC(=O)Nc1cc(C)on1 do in these assays?
B2AR ag: 5; MC4R antagonist: 1; MC4R ag barr: 5; HTR2A ag: 1; TAAR1 antag: 44; TAAR1 ag: 48*; TAAR1 ag conf: 18; Ga16 ag counter: 3; TAAR1 desens: 17; Ga16 nonsel ant: 10

Results for Cc1ccc(Cl)c(NC(=O)COC(=O)CNS(=O)(=O)/C=C/c2ccccc2)c1Cl ?
B2AR ag: 9; MC4R antagonist: 10; MC4R ag barr: 1; HTR2A ag: 5; TAAR1 antag: 18; TAAR1 ag: 73*; TAAR1 ag conf: 1; Ga16 ag counter: 4; TAAR1 desens: 23; Ga16 nonsel ant: 13

Results for COc1ccc(C(=O)OCC(=O)NC(=O)NC2CCCC2)cc1[N+](=O)[O-] ?
B2AR ag: -4; MC4R antagonist: -7; MC4R ag barr: 1; HTR2A ag: -3; TAAR1 antag: 4; TAAR1 ag: 3

What do the screens show for `COc1cccc(Nc2nc(C(N)c3ccccc3)cs2)n1` (configuration not stated)?
MC4R antagonist: -8; MC4R ag barr: 0; HTR2A ag: 3; TAAR1 antag: 25; TAAR1 ag: 68*; TAAR1 ag conf: 66*; Ga16 ag counter: 12*; TAAR1 desens: 41; Ga16 nonsel ant: 20

What do the screens show for `CCC(C)(C)n1nnnc1C(c1ccc(O)c(OC)c1)N1CCc2ccccc2C1` (configuration not stated)?
B2AR ag: 9; MC4R antagonist: 27; MC4R ag barr: 1; HTR2A ag: 6; TAAR1 antag: 92*; TAAR1 ag: 104*; TAAR1 ag conf: 106*; Ga16 ag counter: 15*; TAAR1 desens: 100*; Ga16 nonsel ant: 12

What do the screens show for `O=C(Cn1c(=O)cnc2ccccc21)NC1CCC(O)CC1` (configuration not stated)?
B2AR ag: -1; MC4R antagonist: 15; MC4R ag barr: 2; HTR2A ag: 7; TAAR1 antag: -19; TAAR1 ag: 1

Results for CC(C)CN(C(=O)COC(=O)CSc1ccc(Br)cc1)C1CCS(=O)(=O)C1 (configuration not stated) ?
B2AR ag: 1; MC4R antagonist: 5; MC4R ag barr: 1; HTR2A ag: 1; TAAR1 antag: 19; TAAR1 ag: 4

Results for CC1CCCN(c2c([N+](=O)[O-])c(=O)oc3ccccc23)C1 (configuration not stated) ?
B2AR ag: 6; MC4R antagonist: -5; MC4R ag barr: -3; HTR2A ag: -2; Ga16 ag counter: 4; Ga16 nonsel ant: 4

How did CN(CC(=O)Nc1ccccc1N1CCOCC1)S(=O)(=O)c1ccc(F)cc1 do in these assays?
B2AR ag: 19; MC4R antagonist: 2; MC4R ag barr: 1; HTR2A ag: -3; TAAR1 antag: 8; TAAR1 ag: 13

What do the screens show for `CCO[C@H]1OC(C(=O)N2CCN(Cc3ccccc3)CC2)=C[C@@H](C2CCCCC2)[C@@H]1CCCO`?
B2AR ag: -5; MC4R antagonist: 5; MC4R ag barr: 1; HTR2A ag: 0; TAAR1 antag: -12; TAAR1 ag: 3

What do the screens show for `CC(C)(C)[C@@H]1CCC(=O)N(CC[C@H](Sc2ccccc2)c2ccccc2)CC1`?
B2AR ag: 41; MC4R antagonist: 10; MC4R ag barr: 0; HTR2A ag: -10; TAAR1 antag: 42; TAAR1 ag: 13

Results for COc1ccc(N2C(=O)CN(Cc3ccc(OC)c(OC)c3)C2=S)cc1 ?
B2AR ag: 0; MC4R antagonist: 2; MC4R ag barr: -1; HTR2A ag: 6; TAAR1 antag: 31; TAAR1 ag: 154*; TAAR1 ag conf: 13; Ga16 ag counter: 3; TAAR1 desens: 3; Ga16 nonsel ant: 7

Results for C=CCC[C@@H](Cc1ccc(F)cc1)C(=O)OC[C@@H](Cc1c[nH]c2ccccc12)NC(=O)[C@@H](CC=C)CC(=O)NCCO ?
B2AR ag: -4; MC4R antagonist: 18; MC4R ag barr: 0; HTR2A ag: -4; TAAR1 antag: 36; TAAR1 ag: 7

What do the screens show for `OCCNc1nc(Nc2ccc(O)cc2)nc2ccccc12`?
B2AR ag: -6; MC4R antagonist: 18; MC4R ag barr: 0; HTR2A ag: 0; TAAR1 antag: 59*; TAAR1 ag: 88*; TAAR1 ag conf: 97*; Ga16 ag counter: 0; TAAR1 desens: 95*; Ga16 nonsel ant: -6

How did C=CCOC(=O)C(=O)/C=C/c1coc2ccccc2c1=O do in these assays?
B2AR ag: 2; MC4R antagonist: 18; MC4R ag barr: 1; HTR2A ag: -4; TAAR1 antag: 16; TAAR1 ag: 53*; TAAR1 ag conf: 36; Ga16 ag counter: 23*; TAAR1 desens: -4; Ga16 nonsel ant: 13
